Measurements as given in ChEMBL document CHEMBL1143088, “Non-acidic pyrazole EP1 receptor antagonists with in vivo analgesic efficacy” (Bioorg Med Chem Lett, 2008).

Key:
[1] = system: Blood; experiment: Drug uptake in FCA-induced hypersensitivity rat blood at 1 mg/kg, po administered with NMP as vehicle; format: ADME, organism-based; set-up: dose 1 mg/kg, route oral; conditions: in vivo, read-out: Drug uptake
Method in brief: (§1)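 CFA inflammatory pain rats dosed orally at 1, 3 and 10 mg/kg in 2% NMP, 2% miglyol, 2% solutol–Kleptose in water; samples taken 1 h post-dose. Blood levels mean of seven rats; brain level at 10 mg/kg only, mean of three rats.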

[2] = target: T1, Prostaglandin E2 receptor EP1 subtype (Homo sapiens, UniProt P34995); experiment: Antagonist activity at PGE2-EP1 receptor assessed as PGE2-induced intracellular calcium mobilization; format: functional, cell-based
T1 sequence (P34995 whole entry): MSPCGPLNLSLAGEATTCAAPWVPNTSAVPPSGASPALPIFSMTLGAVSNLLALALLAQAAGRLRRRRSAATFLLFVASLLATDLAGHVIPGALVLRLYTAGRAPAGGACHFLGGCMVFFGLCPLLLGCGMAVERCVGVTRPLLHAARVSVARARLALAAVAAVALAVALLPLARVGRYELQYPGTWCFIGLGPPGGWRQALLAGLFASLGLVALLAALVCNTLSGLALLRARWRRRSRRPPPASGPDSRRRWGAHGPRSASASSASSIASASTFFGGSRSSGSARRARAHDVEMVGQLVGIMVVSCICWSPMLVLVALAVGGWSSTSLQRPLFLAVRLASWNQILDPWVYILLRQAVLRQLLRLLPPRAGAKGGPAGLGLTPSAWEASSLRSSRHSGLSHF

[3] = system: Brain; experiment: Drug uptake in FCA-induced hypersensitivity rat brain at 10 mg/kg, po administered with NMP as vehicle; format: ADME, organism-based; set-up: dose 10 mg/kg, route oral; conditions: read-out: Drug uptake, in vivo; method in brief: as §1
[4] = system: Rattus norvegicus; experiment: Reversal of FCA-induced hypersensitivity in orally dosed rat assessed as reduction in weight bearing administered with DMSO and PEG400 as vehicle; format: functional; conditions: po
Method in brief: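 Rats with CFA-induced inflammatory pain were dosed orally at 1, 3 and 10 mg/kg or 1, 3, 10 and 30 mg/kg. The vehicle was 1% DMSO, 66% PEG400 and 33% water. Weight bearing was read 1 h post-dose and samples were taken then. Brain:blood ratio was measured in the 10 mg/kg group (n=7). ED50 was derived in mg/kg.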

[5] = target: T1, Prostaglandin E2 receptor EP1 subtype; experiment: Antagonist activity at PGE2-EP1 receptor assessed as PGE2-induced response by schild analysis; format: functional; conditions: read-out: pA2 (converted)
[6] = target: Cytochrome P450 2C9 (Homo sapiens, UniProt P11712); experiment: Inhibition of CYP2C9; format: ADME
Sequence of Cytochrome P450 2C9 (P11712 whole entry): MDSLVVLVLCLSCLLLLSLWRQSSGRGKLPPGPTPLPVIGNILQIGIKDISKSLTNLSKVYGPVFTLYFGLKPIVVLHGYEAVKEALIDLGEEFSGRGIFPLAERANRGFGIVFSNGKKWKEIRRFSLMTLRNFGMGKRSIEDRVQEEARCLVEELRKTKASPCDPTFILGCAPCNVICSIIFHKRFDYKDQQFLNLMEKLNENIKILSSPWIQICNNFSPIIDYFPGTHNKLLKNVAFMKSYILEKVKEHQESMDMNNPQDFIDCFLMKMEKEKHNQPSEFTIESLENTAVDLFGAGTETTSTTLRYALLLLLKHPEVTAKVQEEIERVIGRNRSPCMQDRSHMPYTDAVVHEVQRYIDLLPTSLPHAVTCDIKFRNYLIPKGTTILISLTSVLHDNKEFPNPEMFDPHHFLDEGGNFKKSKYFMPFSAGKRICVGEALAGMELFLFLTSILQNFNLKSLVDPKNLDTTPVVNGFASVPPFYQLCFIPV

[7] = Ratio of drug level in brain to blood in FCA-induced hypersensitivity rat at 10 mg/kg, po administered with NMP as vehicle; format: ADME, organism-based; set-up: dose 10 mg/kg, route oral
Method in brief: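 CFA inflammatory pain model in rats, oral dosing at 1, 3 and 10 mg/kg in 2% NMP, 2% miglyol and 2% solutol–Kleptose in water. Samples taken 1 h post-dose with the weight-bearing readout. Brain concentration measured at 10 mg/kg only; brain:blood ratio is the mean of three rats, with blood levels the mean of seven.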

[8] = system: Rattus norvegicus; experiment: Reversal of FCA-induced hypersensitivity in orally dosed rat assessed as reduction in weight bearing administered with NMP as vehicle; format: functional; conditions: po
Method in brief: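 Oral dosing in the rat CFA inflammatory pain model was at 1, 3 and 10 mg/kg. The vehicle was 2% NMP, 2% miglyol and 2% solutol–Kleptose in water. Weight bearing was assessed 1 h post-dose. Blood was sampled at 1 h (seven rats), and brain at 10 mg/kg (three rats). ED50 was given in mg/kg.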

[9] = target: T2, Cytochrome P450 1A2 (Homo sapiens, UniProt P05177); experiment: Inhibition of CYP1A2; format: ADME
T2 sequence (P05177 whole entry): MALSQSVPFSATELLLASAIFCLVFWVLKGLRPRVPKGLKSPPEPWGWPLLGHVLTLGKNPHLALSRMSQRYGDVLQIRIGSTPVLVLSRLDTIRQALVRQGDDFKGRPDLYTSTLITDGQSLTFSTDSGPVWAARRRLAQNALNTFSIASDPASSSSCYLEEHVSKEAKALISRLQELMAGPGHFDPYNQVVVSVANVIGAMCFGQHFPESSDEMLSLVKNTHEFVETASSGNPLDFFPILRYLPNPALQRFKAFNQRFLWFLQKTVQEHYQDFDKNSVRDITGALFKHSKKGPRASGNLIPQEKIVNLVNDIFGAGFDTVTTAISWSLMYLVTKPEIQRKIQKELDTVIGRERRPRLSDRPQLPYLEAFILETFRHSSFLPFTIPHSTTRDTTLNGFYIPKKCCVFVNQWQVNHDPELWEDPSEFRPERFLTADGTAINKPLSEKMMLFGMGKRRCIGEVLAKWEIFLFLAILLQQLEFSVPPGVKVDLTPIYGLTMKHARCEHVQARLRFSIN

[10] = target: Cytochrome P450 3A4 (Homo sapiens, UniProt P08684); experiment: Inhibition of CYP3A4; format: ADME
Sequence of Cytochrome P450 3A4 (P08684 whole entry): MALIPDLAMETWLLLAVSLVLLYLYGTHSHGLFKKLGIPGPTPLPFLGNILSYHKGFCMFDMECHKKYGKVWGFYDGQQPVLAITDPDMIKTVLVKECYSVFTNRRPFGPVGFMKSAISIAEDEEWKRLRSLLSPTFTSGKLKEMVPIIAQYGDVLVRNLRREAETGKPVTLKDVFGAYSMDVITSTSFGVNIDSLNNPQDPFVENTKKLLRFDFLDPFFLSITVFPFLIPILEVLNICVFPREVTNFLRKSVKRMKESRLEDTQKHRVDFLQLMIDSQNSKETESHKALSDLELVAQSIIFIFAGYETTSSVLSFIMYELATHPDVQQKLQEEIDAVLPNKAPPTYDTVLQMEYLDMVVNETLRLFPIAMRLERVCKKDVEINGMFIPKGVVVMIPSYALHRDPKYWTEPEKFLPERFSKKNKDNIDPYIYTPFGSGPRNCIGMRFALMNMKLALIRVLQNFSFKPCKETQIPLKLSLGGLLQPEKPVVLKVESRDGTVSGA

[11] = target: T3, Prostaglandin E2 receptor EP3 subtype (Homo sapiens, UniProt P43115); experiment: Antagonist activity at PGE2-EP3 receptor assessed as PGE2-induced intracellular calcium mobilization; format: functional, cell-based
T3 sequence (P43115 whole entry): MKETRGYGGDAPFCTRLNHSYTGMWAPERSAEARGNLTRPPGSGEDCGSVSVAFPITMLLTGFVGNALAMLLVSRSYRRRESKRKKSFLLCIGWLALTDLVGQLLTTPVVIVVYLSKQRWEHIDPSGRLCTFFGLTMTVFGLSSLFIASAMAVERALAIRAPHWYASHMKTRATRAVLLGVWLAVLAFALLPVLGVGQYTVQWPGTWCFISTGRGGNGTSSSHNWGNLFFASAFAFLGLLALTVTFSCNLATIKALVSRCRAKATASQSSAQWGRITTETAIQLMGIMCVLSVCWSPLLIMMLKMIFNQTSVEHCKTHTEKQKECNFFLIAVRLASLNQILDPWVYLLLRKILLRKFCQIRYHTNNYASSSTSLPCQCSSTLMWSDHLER

[12] = system: Blood; experiment: Drug uptake in FCA-induced hypersensitivity rat blood at 10 mg/kg, po administered with NMP as vehicle; format: ADME, organism-based; set-up: dose 10 mg/kg, route oral; conditions: in vivo, read-out: Drug uptake; method in brief: as §1
[13] = target: Cytochrome P450 2C19 (Homo sapiens, UniProt P33261); experiment: Inhibition of CYP2C19; format: ADME
Sequence of Cytochrome P450 2C19 (P33261 whole entry): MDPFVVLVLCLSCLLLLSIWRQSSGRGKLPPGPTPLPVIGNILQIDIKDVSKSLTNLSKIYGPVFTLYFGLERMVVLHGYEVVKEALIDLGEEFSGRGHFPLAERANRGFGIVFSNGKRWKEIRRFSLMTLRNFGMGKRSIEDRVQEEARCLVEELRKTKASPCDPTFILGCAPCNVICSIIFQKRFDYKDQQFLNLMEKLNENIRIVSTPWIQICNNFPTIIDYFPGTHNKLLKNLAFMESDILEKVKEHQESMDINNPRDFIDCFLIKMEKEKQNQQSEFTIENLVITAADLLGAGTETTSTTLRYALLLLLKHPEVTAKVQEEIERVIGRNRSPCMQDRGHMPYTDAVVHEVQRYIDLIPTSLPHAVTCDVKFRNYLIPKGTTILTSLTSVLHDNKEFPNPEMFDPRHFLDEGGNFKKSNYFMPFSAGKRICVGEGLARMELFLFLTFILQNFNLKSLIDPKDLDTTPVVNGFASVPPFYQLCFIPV

[14] = target: T1, Prostaglandin E2 receptor EP1 subtype; experiment: Displacement of [3H]PGE2 from human PGE2-EP1 receptor expressed in CHO-K1 cells; format: cell-based
[15] = Distribution coefficient, logD at pH 7.4; format: physicochemical; conditions: octanol/water
Method in brief: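 Distribution coefficient between n-octanol and water buffered to pH 7.4; log10 of ratio of equilibrium concentrations of all species.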

[16] = system: Blood; experiment: Drug uptake in FCA-induced hypersensitivity rat blood at 3 mg/kg, po administered with NMP as vehicle; conditions: in vivo
[17] = target: Cytochrome P450 2D6 (Homo sapiens, UniProt P10635); experiment: Inhibition of CYP2D6; format: ADME
Sequence of Cytochrome P450 2D6 (P10635 whole entry): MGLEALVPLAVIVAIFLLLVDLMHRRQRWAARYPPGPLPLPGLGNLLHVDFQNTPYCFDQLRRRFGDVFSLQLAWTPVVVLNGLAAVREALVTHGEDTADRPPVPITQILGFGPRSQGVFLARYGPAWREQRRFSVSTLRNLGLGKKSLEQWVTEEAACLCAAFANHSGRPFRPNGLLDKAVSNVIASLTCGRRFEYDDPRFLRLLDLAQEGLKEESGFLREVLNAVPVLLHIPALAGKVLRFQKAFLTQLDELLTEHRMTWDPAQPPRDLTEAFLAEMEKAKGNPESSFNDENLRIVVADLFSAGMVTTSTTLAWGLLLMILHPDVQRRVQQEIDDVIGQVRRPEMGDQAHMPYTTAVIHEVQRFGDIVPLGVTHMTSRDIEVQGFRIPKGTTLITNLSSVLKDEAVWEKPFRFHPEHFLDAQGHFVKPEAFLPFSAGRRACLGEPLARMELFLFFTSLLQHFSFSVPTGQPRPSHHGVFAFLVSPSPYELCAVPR

[18] = Ratio of drug level in brain to blood in FCA-induced hypersensitivity rat at 10 mg/kg, po administered with DMSO and PEG400 as vehicle; format: ADME, organism-based; set-up: dose 10 mg/kg, route oral
Method in brief: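 Rats with CFA-induced inflammatory pain dosed orally at 1, 3, 10 (and 30) mg/kg in 1% DMSO, 66% PEG400, 33% water. Blood and brain sampled 1 h post-dose, alongside the weight-bearing readout. Brain:blood ratio taken from the 10 mg/kg group, mean of seven rats.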

## Cc1cc(NC(=O)OC(C)C)nn1Cc1cc(Cl)ccc1OCc1ccccc1
[1]
  concentration: 153 nM
[2]
  Ki: 0.0501 µM
[3]
  concentration: 3330 nM
[4]
  ED50: 1.89 mg/kg
[5]
  Kb: 0.00794 µM
[6]
  IC50: 17 µM
[7]
  Kp: 2.2
[8]
  ED50: 4.6 mg/kg
[9]
  IC50: 7.8 µM
[10]
  IC50: > 81 µM
[11]
  Ki: > 10 µM
[12]
  concentration: 1400 nM
[13]
  IC50: > 100 µM
[14]
  IC50: 0.0316 µM
[15]
  logD: > 3.7
[16]
  concentration: 749 nM
[17]
  IC50: > 100 µM
[18]
  Kp: 1.73
